Data as given in ChEMBL document CHEMBL1138753, “Synthesis and biological activity of analogues of the antimicrotubule agent N,beta,beta-trimethyl-L-phenylalanyl-N(1)-[(1S,2E)-3-carboxy-1-isopropylbut-2-enyl]- N(1),3-dimethyl-L-valinamide (HTI-286)” (J Med Chem, 2004).

Experiments:
[1] = target: Tubulin beta-1 chain (Homo sapiens, UniProt Q9H4B7); assay: Percent inhibition of tubulin polymerization at 0.3 uM concentration; assay type: functional
[2] = Concentration required to inhibit tumor cell growth in KB-3-1 cells; assay type: functional, cell-based, Homo sapiens
Outline: (§1)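 Cytotoxicity was measured in paclitaxel-sensitive KB-3-1 cells and in KB-8-5 and KB-V1 cells, which express moderate and high P-glycoprotein respectively. Result is the average IC50 (nM) ± SEM; SEM is omitted where it is below 10% of the average.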

[3] = tested on: KB; assay: Concentration required to inhibit tumor cell growth in KB-8-5 cells; assay type: functional, cell-based, Homo sapiens; outline: as §1
[4] = tested on: KB; assay: Concentration required to inhibit tumor cell growth in KB-V1 cells; assay type: functional, cell-based; conditions: Homo sapiens; outline: as §1

Chain of Tubulin beta-1 chain (Q9H4B7 whole entry): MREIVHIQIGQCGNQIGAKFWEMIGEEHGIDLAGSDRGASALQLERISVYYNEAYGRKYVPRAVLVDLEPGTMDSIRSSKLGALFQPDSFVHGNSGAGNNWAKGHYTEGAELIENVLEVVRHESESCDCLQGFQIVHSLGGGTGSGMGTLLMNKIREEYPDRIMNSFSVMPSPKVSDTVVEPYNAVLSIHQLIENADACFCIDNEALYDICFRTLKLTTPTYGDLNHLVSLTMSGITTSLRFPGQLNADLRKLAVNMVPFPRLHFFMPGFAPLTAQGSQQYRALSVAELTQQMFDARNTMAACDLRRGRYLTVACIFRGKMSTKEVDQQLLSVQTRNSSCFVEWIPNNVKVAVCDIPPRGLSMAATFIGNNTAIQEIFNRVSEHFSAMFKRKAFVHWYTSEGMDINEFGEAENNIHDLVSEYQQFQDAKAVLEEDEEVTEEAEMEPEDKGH

Structure (SMILES) | inhibition [1] [%] | IC50 ([2]; Homo sapiens, KB 3-1) [nM] | IC50 ([3]; Homo sapiens, KB) [nM] | IC50 [4] [nM] | IC50 ([2]; kb 3-1) [nM] | IC50 ([3]; kb) [nM]
CS[C@H](C(=O)N[C@H](C(=O)N(C)[C@H](/C=C(\C)C(=O)O)C(C)C)C(C)(C)C)C(C)(C)c1ccccc1 | 79 | 691 | 1150 | > 6000 |  | 
CN[C@H](C(=O)N[C@@H](C(=O)N(C)[C@H](/C=C(\C)C(=O)O)C(C)C)C(C)(C)C)C(C)(C)c1ccccc1 | 1 | > 3000 | > 3000 | > 3000 |  | 
CN[C@H](C(=O)N[C@@H](C)C(=O)N(C)[C@H](/C=C(\C)C(=O)O)C(C)C)C(C)(C)c1ccccc1 | 8 | 381 | 902 | > 3000 |  | 
C/C(=C\[C@H](C(C)C)N(C)C(=O)[C@@H](NC(=O)[C@@H](N)C(C)(C)c1ccccc1)C(C)(C)C)C(=O)O (stereo in doubt; 20) [listing 1 of 2 here] |  |  |  | > 3000 | 427 | 550
C/C(=C\[C@H](C(C)C)N(C)C(=O)[C@@H](NC(=O)[C@@H](N)C(C)(C)c1ccccc1)C(C)(C)C)C(=O)O (stereo in doubt; 20) [listing 2 of 2 here] | 95 |  |  |  |  | 
C/C(=C\[C@H](C(C)C)N(C)C(=O)[C@@H](NC(=O)[C@@H](NCCO)C(C)(C)c1ccccc1)C(C)(C)C)C(=O)O | 90 | 183 | 616 | > 3000 |  | 
CN[C@H](C(=O)N[C@H](C(=O)N(C)[C@H](/C=C(\C)C(=O)O)C(C)C)C(C)(C)C)C(C)(C)C | 43 | 114 | 180 | > 3000 |  | 
CN[C@H](C(=O)N[C@H](C(=O)N(C)[C@H](C[C@H](C)C(=O)O)C(C)C)C(C)(C)C)C(C)(C)c1ccccc1 | 74 | 48 | 69 | > 3000 |  | 
CO[C@H](C(=O)N[C@H](C(=O)N(C)[C@H](/C=C(\C)C(=O)O)C(C)C)C(C)(C)C)C(C)(C)c1ccccc1 | 54 | 1420 | 1230 | > 3000 |  | 
C=CC[C@@H](C(=O)N[C@H](C(=O)N(C)[C@H](/C=C(\C)C(=O)O)C(C)C)C(C)(C)C)C(C)(C)c1ccccc1 | 63 | 1150 | 1200 | > 6000 |  | 
CN[C@H](C(=O)N[C@H](C(=O)N(C)[C@H](/C=C(\C)C(=O)O)C(C)C)C(C)(C)C)C(C)(C)Cc1ccccc1 | 87 | 3 | 6 | 219 |  | 
CCC(CC)(c1ccccc1)[C@H](NC)C(=O)N[C@H](C(=O)N(C)[C@H](/C=C(\C)C(=O)O)C(C)C)C(C)(C)C | 86 | 8.5 | 18 | 479 |  | 
CC[C@H](C(=O)N[C@H](C(=O)N(C)[C@H](/C=C(\C)C(=O)O)C(C)C)C(C)(C)C)C(C)(C)c1ccccc1 | 54 | 912 | 1200 | 5250 |  | 
CN[C@H](C(=O)N[C@H](C(=O)N(C)[C@H](/C=C(\C)C(=O)O)C(C)C)C(C)(C)C)C1(c2ccccc2)CCCC1 | 77 | 59 | 63 | 2660 |  | 
C/C(=C\[C@H](C(C)C)N(C)C(=O)[C@@H](NC(=O)[C@H](Cc1ccccc1)C(C)(C)c1ccccc1)C(C)(C)C)C(=O)O | 46 | 1690 | 2240 | > 6000 |  | 
C/C(=C\[C@H](C(C)C)N(C)C(=O)[C@@H](NC(=O)[C@@H](NCC(=O)O)C(C)(C)c1ccccc1)C(C)(C)C)C(=O)O | 35 | > 3000 | > 3000 | > 3000 |  | 
CCCCCC(C)(C)[C@H](NC)C(=O)N[C@H](C(=O)N(C)[C@H](/C=C(\C)C(=O)O)C(C)C)C(C)(C)C | 72 | 9 | 19 | 513 |  | 
CCCCCCCCOC(=O)/C(C)=C/[C@H](C(C)C)N(C)C(=O)[C@@H](NC(=O)[C@@H](NC)C(C)(C)c1ccccc1)C(C)(C)C | 26 | 150 | 1630 | > 3000 |  | 
CN[C@H](C(=O)N[C@H](C(=O)N(C)[C@H](/C=C(\C)C(=O)O)C(C)C)C(C)(C)C)C1(c2ccccc2)CC1 | 99 | 27 | 57 | 1660 |  | 
CCC[C@H](NC(=O)[C@@H](NC)C(C)(C)c1ccccc1)C(=O)N(C)[C@H](/C=C(\C)C(=O)O)C(C)C | 51 | 15 | 19 | 575 |  | 
CCN[C@H](C(=O)N[C@H](C(=O)N(C)[C@H](/C=C(\C)C(=O)O)C(C)C)C(C)(C)C)C(C)(C)c1ccccc1 | 96 | 1.6 | 2.4 | 114 |  | 
C/C(=C\[C@H](C(C)C)N(C)C(=O)[C@@H](NC(=O)[C@@H](Cc1ccccc1)C(C)(C)c1ccccc1)C(C)(C)C)C(=O)O | 46 | 1690 | 2240 | > 6000 |  | 
